The test system of data set [1] is MC65. Description: Neuroprotective activity in human MC65 cells assessed as protection against tetracycline removal-induced toxicity UP TO 10 uM incubated for 72 hrs by MTT method. It counts as functional, cell-based. The conditions noted are these: in the assay text read “UP TO 100 uM” for “UP TO 10 uM”. The method, boiled down: (§1)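 Aβ toxicity in MC65 cells (C99 expression induced by tetracycline removal) with compound present at the indicated concentrations under -TC conditions for 72 h; viability read by MTT assay.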

Data set [2] relates to MC65. Description: Neuroprotective activity in human MC65 cells assessed as protection against tetracycline removal-induced toxicity at 0.3 uM incubated for 72 hrs by MTT method. The data set is classed as functional, cell-based. Summed up: as §1
Data set [3] relates to MC65. The data set is described as follows: Neuroprotective activity in human MC65 cells assessed as protection against tetracycline removal-induced toxicity at 10 uM incubated for 72 hrs by MTT method. The data set is classed as functional, cell-based. Summed up: as §1
Data set [4] relates to MC65. The data set is described as follows: Effect on Abeta40 production in human MC65 cells at 0.1 to 1 uM incubated for 48 hrs under tetracycline removal condition by ELISA method. The data set is classed as functional, cell-based. The method, boiled down:
(§2)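 MC65 human neuroblastoma cells, which conditionally express APP C-terminal fragment C99 under tetracycline suppression, treated under -TC conditions for 48 h; Aβ40 and Aβ42 measured in the collected medium by ELISA.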

Data set [5] relates to MC65. Description: Effect on Abeta42 production in human MC65 cells at 0.1 to 1 uM incubated for 48 hrs under tetracycline removal condition by ELISA method. It counts as functional, cell-based. Summed up: as §2
In data set [6] the target is T1, Amyloid-beta precursor protein (Homo sapiens, UniProt P05067). The data set is described as follows: Inhibition of amyloid beta oligomerization in human MC65 cells assessed as small AbetaOs formation at 0.3 uM incubated for 48 hrs under tetracycline removal condition by Western blot method. It counts as cell-based. The method, boiled down: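 MC65 cells incubated with compound under -TC conditions for 48 h; culture lysates analyzed by Western blot with 6E10 antibody for Aβ oligomers.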
T1 sequence (P05067 whole entry): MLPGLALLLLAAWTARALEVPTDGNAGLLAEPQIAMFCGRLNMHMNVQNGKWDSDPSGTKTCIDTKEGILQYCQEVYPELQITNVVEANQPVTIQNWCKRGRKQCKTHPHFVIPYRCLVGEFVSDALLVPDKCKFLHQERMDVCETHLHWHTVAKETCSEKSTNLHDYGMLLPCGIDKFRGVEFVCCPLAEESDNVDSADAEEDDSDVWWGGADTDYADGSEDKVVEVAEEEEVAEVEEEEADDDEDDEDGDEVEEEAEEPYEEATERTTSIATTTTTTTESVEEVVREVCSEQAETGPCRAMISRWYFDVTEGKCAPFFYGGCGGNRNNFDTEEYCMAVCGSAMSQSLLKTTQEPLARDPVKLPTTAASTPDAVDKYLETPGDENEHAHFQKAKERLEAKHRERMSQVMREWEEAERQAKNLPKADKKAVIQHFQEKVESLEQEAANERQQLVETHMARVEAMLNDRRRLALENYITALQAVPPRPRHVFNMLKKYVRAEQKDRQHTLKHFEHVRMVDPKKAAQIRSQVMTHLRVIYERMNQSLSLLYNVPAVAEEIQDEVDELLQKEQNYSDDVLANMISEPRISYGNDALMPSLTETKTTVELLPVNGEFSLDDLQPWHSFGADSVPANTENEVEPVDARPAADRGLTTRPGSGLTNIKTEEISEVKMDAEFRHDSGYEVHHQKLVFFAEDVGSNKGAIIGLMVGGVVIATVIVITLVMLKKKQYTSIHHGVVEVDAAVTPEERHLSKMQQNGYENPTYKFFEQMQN

In data set [7] the target is T1, Amyloid-beta precursor protein. Description: Inhibition of amyloid beta (1 to 42) (unknown origin) aggregation incubated for 48 hrs by Thioflavin-T Abeta aggregation assay. Summed up:
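Aβ42 (10 µM) incubated with compound at the indicated concentrations for 48 h; aggregation measured by thioflavin T assay; curcumin (10 µM) used as positive control.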

Data set [8] can be described thus: Antioxidant activity assessed as DPPH radical scavenging activity at 0.3 to 100 uM incubated for 30 mins at 37 degC. It counts as physicochemical. Conditions: 0.5 h. Summed up:
(§3)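 Test compound or trolox incubated with DPPH (50 µM) in MeOH at 37 °C for 30 min at the indicated concentrations; radical scavenging read as absorbance at 517 nm.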

Data set [9] is described as follows: Antioxidant activity assessed as DPPH radical scavenging activity at 0.3 to 10 uM incubated for 30 mins at 37 degC. The conditions noted are these: 0.5 h. It counts as physicochemical. Summed up:
as §3

Active and inactive are the calls of the source. The rule behind the calls is not given here.

Turning to `O=C(O)c1c(O)cccc1O`, the result with MC65 [1] was inactive.

Consider `O=C(O)c1c(O)cc2c([nH]c3ccccc32)c1O`, for which the outcome in the data set on MC65 [2] and in the data set with MC65 [3] was Active. Besides, the result with MC65 [4] and with MC65 [5] was inactive. Moreover, the inhibition entry in data set [6] was “Active”. The compound further registered an IC50 in [7] of 15 µM. Also, in data set [7], the inhibition result is “Dose-dependent effect”. The result in [8] was Active.

Turning to `Cc1c(C)c2c(c(C)c1O)CCC(C)(C(=O)O)O2` (stereo not given) [TROLOX], the result in data set [9] was Active.

Values taken from ChEMBL document CHEMBL3621152, “Highly Efficient Synthesis of 1,3-Dihydroxy-2-carboxycarbazole and Its Neuroprotective Effects” (ACS Med Chem Lett, 2015).
